Screening data (PubChem BioAssay)
CHOP inh: CHOP inhibition in unfolded protein response; AID 2732; inhibition, % at 10 µM; 3.8% of 220,000 active; CHO-K1 CHOP-promoter luciferase, tunicamycin-induced, 15-18 h;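 active = compounds that reduced the stress-induced luciferase reporter signal by more than about 70% of percent inhibition, limit read from the data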;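 note: 0% = tunicamycin plus vehicle and 100% = wells without tunicamycin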
TMEM16A act: mouse TMEM16A channel activation, primary screen | HEK293 TMEM16A/YFP-H148Q/I152L, iodide quench fluorescence; active compounds read low | B-score at 10 µM | 0.3% of 340,000 active | AID 623877;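 active = fluorescence-ratio B-score plate-corrected deviation score at least 3 library SD below zero, with starting fluorescence score within 5 deviations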;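 note: channel opened by trigger with iodide after compound preincubation; score built on the fluorescence ratio of max minus min over baseline; more negative score means more quench and so TMEM16A activation or potentiation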
Target sequence (Q8BHY3 whole entry, looked up): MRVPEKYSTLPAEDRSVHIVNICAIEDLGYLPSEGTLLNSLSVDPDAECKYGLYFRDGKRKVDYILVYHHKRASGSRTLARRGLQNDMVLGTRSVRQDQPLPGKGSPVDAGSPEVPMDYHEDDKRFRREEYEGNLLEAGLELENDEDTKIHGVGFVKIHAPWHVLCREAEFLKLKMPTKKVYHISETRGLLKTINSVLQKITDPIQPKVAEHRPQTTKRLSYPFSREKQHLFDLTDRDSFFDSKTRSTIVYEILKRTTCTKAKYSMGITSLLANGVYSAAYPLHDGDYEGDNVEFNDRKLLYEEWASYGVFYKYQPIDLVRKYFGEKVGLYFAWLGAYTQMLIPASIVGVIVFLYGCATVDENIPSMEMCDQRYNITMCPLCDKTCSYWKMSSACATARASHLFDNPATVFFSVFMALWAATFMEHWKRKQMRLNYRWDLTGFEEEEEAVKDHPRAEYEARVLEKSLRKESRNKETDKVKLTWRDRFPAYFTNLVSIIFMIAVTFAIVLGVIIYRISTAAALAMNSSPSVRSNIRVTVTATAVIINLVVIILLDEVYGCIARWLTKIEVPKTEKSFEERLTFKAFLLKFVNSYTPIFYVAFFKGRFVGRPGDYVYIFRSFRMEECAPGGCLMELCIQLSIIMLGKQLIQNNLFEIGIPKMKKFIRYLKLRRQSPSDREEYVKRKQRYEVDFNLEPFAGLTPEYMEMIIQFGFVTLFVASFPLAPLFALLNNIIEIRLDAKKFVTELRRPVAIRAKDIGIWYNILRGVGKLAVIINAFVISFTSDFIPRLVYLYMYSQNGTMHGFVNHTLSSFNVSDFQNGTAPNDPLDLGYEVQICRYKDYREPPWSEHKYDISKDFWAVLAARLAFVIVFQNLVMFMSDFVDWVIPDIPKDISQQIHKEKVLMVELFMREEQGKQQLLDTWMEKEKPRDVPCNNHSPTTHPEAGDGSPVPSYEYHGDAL
CHOP UPR activ: apoptotic UPR (CHOP) activation; AID 449763; CHO-CHOP luciferase reporter, luminescence; percent of tunicamycin response over DMSO baseline; 0.34% of 330,000 active; activation, % at 10 µM;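 active = at 10 µM dose, activation of 40% or more, normalized to positive control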;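 note: 100% = tunicamycin at 10 µg/mL and 0% = DMSO alone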
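Test system: CHO CHOP reporter cells. Input: 500 CHO-CHOP cells per well. Medium: F12 with 10% FBS. Technique: luciferase luminescence. Measure: percent activation relative to tunicamycin control. Dosing: 10 µM compound, 0.5% DMSO. Timing: 16-18 h cell attachment, then 6 h compound exposure, 37 °C.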
ANO1 block: mouse TMEM16A channel inhibition, primary screen. Q8BHY3. HEK293 TMEM16A/YFP iodide influx fluorescence, ionomycin. normalized B-score (activity score, 25-100; higher = stronger inhibition) at 10 µM. 1.2% of 310,000 active. AID 588511;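 active = ratio plate-corrected score three or more library SD toward inhibition, starting fluorescence score within five deviations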;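 note: score derived from kinetic fluorescence span divided by baseline fluorescence per well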
Lipid droplet: hepatic lipid droplet formation modulation | AML12 mouse hepatocytes, oleate lipid droplets, BODIPY imaging | inhibition, % at 6.5 µM | 0.4% of 240,000 active;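 active = lipid droplet intensity inhibited by at least 50%, with more than 500 cells counted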
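Assay system: AML12 mouse liver cells | Compound: 6.5 µM single-point dosing | Schedule: Overnight exposure | Technique: Fluorescence imaging, 20x objective, two fields per well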
UPR XBP1 act: activators of adaptive arm of unfolded protein response (XBP1). 0.33% of 330,000 active. CHO-XBP1 luciferase reporter, IRE1-XBP1 UPR activation, luminescence; percent of tunicamycin response, DMSO as zero. activation, % at 20 µM. AID 463104;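 active = versus positive control, 20 µM dose yields 30% or more activation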;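 note: 100% = tunicamycin at 10 µg/mL and 0% = DMSO only wells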
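Material: CHO cell line with stable XBP1 luciferase reporter; schedule: 16-18 h cell attachment at 37 °C, then 6 h compound exposure; signal: glow luminescence from Steady-Glo reagent; medium: serum-containing F12 medium, 10% FBS; benchmarks: tunicamycin 10 µg/mL and vehicle-only wells; read-out: percent activation relative to tunicamycin reference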
The depositor's hits bear a star; i = inactive; · = no result given. Only some compounds are listed: those with a hit (about 4.2% of all), similar ones and a draw of the others.

SMILES	CHOP inh	TMEM16A act	CHOP UPR activ	ANO1 block	Lipid droplet	UPR XBP1 act
CN(C)CCN(C(=O)CCc1ccccc1)c1nc2c(F)cc(F)cc2s1	71*	i	2	i	0	1
Cc1ccc(C(=O)N2CCN(c3ccc(NC(=S)NC(=O)Cc4ccccc4)cc3)CC2)cc1	74*	i	6	i	·	1
Cc1nc(N2CCCCC2)c(C#N)c(C)c1[N+](=O)[O-]	74*	i	0	i	-10	6
O=c1cc(-c2ccccc2)[nH]n1-c1ccc([N+](=O)[O-])cc1	-2	i	2	100*	·	-1
CCCCN1CC(=O)N2[C@H](c3ccc(Cl)cc3)[C@@H]3C(=O)N(CC)C(=O)[C@@H]3[C@]2(Cc2ccccc2)C1=O	·	i	1	i	-5	3
CN(C)c1ccc(/C=C/c2ccc3ccccc3[n+]2C)cc1	70*	i	9	i	-112	2
NS(=O)(=O)c1ccc(NC(=O)CN2CCCN(S(=O)(=O)c3ccc(F)cc3)CC2)cc1	-6	-7.8*	0	i	-2	-4
O=C(NNC(=S)NC(=O)C12CC3CC(CC(C3)C1)C2)c1ccncc1	14	i	2	25*	-11	18
COc1ccc(C2CC(c3ccccc3)=NN2C(=O)COC(=O)c2cccc(N)c2)cc1 (centres undefined)	·	i	1	·	·	-1
Cc1ccc(/C=C2/C(=O)ON=C2c2ccccc2)o1	-36	i	6	25*	-2	20
Cc1ccc(NN2C(=O)C=CC2=O)cc1	10	i	2	i	-6	0
COc1ccc(C(=O)/C=C/Sc2nc3ccccc3o2)cc1	82*	i	-3	i	-11	-8
COc1ccc(CNCc2cc3c(C(C)(C)C)nn(-c4ccccc4)c3[nH]c2=O)cc1	-8	i	-1	i	-4	3
Cc1cnc(NC(=O)CSc2ncc(-c3ccccc3)n2Cc2ccco2)s1	73*	i	0	i	-24	-1
N#CC(C#N)=C1C=CC=CN1/C(=C\c1ccco1)C(=O)c1ccc(Br)cc1	109*	i	·	i	-2	·
O=C(Nc1ccc(F)cc1F)c1cccn1-c1ncc(C(F)(F)F)cc1Cl	43	i	0	i	·	2
CC(=O)Nc1ccc(NC(=O)c2ccc(CN3CCc4ccccc4C3)cc2)cc1	·	i	1	i	4	-5
CC(C)N1C/C(=C/c2cccnc2)C(=O)/C(=C/c2cccnc2)C1	100*	i	·	·	-22	·
CC(CN1CCN(C)CC1)OC(=O)c1ccc(Cl)cc1 (centres undefined)	26	i	2	i	·	3
O=C(CC1C(=O)NCCN1Cc1cccc(C(F)(F)F)c1)NC1CCCCCC1 (centres undefined)	·	i	4	i	13	-4
CC1CCC2(CC1)NC(=O)N(CC(=O)c1cn(CCC#N)c3ccccc13)C2=O (centres undefined)	12	i	0	i	14	-2
COc1ccccc1OCc1nnc(SCC(=O)N2CCCC2)o1	·	i	0	i	-5	-2
CC1CCN(c2cc(N3CCOCC3)c([N+](=O)[O-])cc2F)CC1	1	i	-2	i	·	-2
COc1ccc(S(=O)(=O)N(C)CC(=O)Nc2ccc(C(F)(F)F)cc2)cc1Cl	81*	i	-1	i	12	-1
O=C(COC(=O)Cn1[nH]c(=O)c2ccccc2c1=O)NNC(=O)c1ccccc1	·	i	-1	·	·	0
SMILES	CHOP inh	TMEM16A act	CHOP UPR activ	ANO1 block	Lipid droplet	UPR XBP1 act
COc1ccc(CNC(=O)C2CCCN(S(=O)(=O)c3ccc(-n4cnnn4)cc3)C2)cc1 (centres undefined)	·	i	1	i	11	-5
Cc1ccc(NC(=O)Cc2ccccc2Cl)cc1S(=O)(=O)N(C)C	21	i	2	i	-3	-2
COc1cccc(/C=C2\SC(=S)N(CCCC(=O)Nc3cc(C)on3)C2=O)c1	·	i	-3	i	-8	5
CC(C)OC(=O)c1cc(NC(=S)Nc2ccc([N+](=O)[O-])cc2)cc(C(=O)OC(C)C)c1	75*	i	29	i	-6	2
CCOc1ccc(-c2noc(CCC(=O)O)n2)cc1	85*	i	-5	i	·	-4
CCOc1ccc(C(=O)Nc2sc3c(c2C(=O)OC)CC(C)(C)NC3(C)C)cc1	-11	i	1	i	10	2
O=[N+]([O-])c1cccc(/C=N/n2c(C3CCCCC3)n[nH]c2=S)c1	82*	i	-1	i	12	0
CC(C)CN(C(=O)C1CCCO1)c1c(N)n(CC(C)C)c(=O)[nH]c1=O (centres undefined)	·	i	1	·	·	-2
CS(=O)(=O)c1nc(S(=O)(=O)c2ccc(Cl)cc2)c(NCCCN2CCOCC2)s1	·	i	3	i	14	-4
CCN(CC)S(=O)(=O)c1ccc(OC)c(NC(=O)OCc2ccccc2)c1	·	i	-2	i	-20	-1
Cc1ccc(NC2=C(N3CCCCC3)C(=O)c3ccccc3C2=O)cc1	-27	i	-2	i	·	2
O=c1[nH]c(=O)n(C(c2ccccc2)(c2ccccc2)c2ccccc2)cc1N(CCO)CCO	·	i	·	·	·	·
CCC1COC(c2cccn2Cc2ccc(Cl)cc2)=N1 (centres undefined)	31	i	-1	i	-8	2
COc1ccc2nc(C(F)(F)C(F)(F)F)c(C#N)c(N)c2c1	81*	i	1	i	-4	-2
Cn1c(CC(=O)Nc2ccccc2C(F)(F)F)c(Sc2ccccc2)c2ccccc21	76*	i	-2	i	31	-3
O=C(N/N=C/c1ccc([N+](=O)[O-])o1)c1cn(-c2ccccc2)nc1-c1ccccc1	95*	i	2	i	6	0
Cc1ccc(O)c(-c2cc(-c3ccccc3[N+](=O)[O-])[nH]n2)c1	8	i	4	i	-19	0
CN1C(C(=O)N2CCc3ccccc3C2)=CC(c2ccc(F)cc2)=NS1(=O)=O	·	i	-2	i	-12	-5
Cc1cc(C(=O)Nn2c(-c3ccc(Br)cc3)nc3ccccc3c2=O)ccc1[N+](=O)[O-]	91*	i	-1	i	-3	0
